Source: PubChem (several laboratories)
ADAM10 inh: inhibits human ADAM10 | inhibition, % at 7 µM | O14672 | recombinant ADAM10, EDANS/DABCYL FRET peptide cleavage, 3 h | actives 0.62% (n = 370,000);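 active = inhibition above a per-campaign cutoff equal to the mean of compounds falling between control-based bounds plus 3 SD, cut at about 20% in these data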;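 note: 0% = DMSO wells while the 100% control is not disclosed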
MPTP block: permeability transition pore inhibition; actives 1.4% (n = 360,000); AID 602449; inhibition, % at 10 µM; isolated mouse mitochondria, Ca2+ swelling absorbance, 30 min;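 active = inhibition of 50% or more, scaled per plate between neutral and stimulator controls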;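 note: 0% = DMSO wells given calcium and 100% = 1 mM EGTA wells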
ADAM17 inh: inhibits human ADAM17 | P78536 | recombinant ADAM17, EDANS/DABCYL FRET peptide cleavage | inhibition, % at 6.95 µM | actives 0.83% (n = 370,000) | AID 720648;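 active = inhibition above the mean of compounds lying between control limits plus 3 SD, set per campaign, cut at about 8.5% in these data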;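 note: 0% = DMSO-only wells as the low control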
Target sequence (P78536 215-824 limits assumed): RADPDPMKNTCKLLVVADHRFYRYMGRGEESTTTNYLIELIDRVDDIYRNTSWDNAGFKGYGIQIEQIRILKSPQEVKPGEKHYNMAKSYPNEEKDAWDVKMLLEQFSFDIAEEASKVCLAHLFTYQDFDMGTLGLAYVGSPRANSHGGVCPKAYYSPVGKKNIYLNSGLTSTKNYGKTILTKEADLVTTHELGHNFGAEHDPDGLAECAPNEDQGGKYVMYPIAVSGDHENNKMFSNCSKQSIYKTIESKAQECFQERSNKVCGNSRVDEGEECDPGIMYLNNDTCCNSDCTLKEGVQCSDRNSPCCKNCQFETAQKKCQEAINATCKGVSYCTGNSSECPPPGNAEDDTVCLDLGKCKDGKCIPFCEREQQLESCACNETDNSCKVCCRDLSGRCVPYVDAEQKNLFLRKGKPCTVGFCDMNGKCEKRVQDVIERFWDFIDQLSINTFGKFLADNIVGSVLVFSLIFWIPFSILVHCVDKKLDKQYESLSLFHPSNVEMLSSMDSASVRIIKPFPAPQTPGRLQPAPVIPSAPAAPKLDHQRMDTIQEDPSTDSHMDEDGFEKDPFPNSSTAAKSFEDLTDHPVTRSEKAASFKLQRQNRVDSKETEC
MT1-MMP act inh: MT1-MMP (human) activation inhibition | P50281 | HT1080 RFP-PRO-GFP cells, GFP/RFP ratio fluorescence, overnight; percent of plate control window, DMSO zero | GFP/RFP ratio change, % at 20 µM | actives 0.061% (n = 360,000);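 active = GFP/RFP ratio change of at least 30% with cell ATP level not reduced by more than half and red fluorescence within 50% of control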
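Assay system: HT1080 RFP-PRO-GFP cells. Benchmarks: DMSO vehicle wells and RFP-L50D-GFP reporter cell wells. Times: overnight cell settling, then overnight compound exposure, 37 °C, 5% CO2. Compound: 20 µM single dose, 1% DMSO. Read-out basis: GFP/RFP fluorescence ratio.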
SKN-1 block: blocks SKN-1 activity in C. elegans; C. elegans VP596 Pgst-4::GFP/RFP ratio, acrylamide-induced, 24 h; inhibition, % at 21.8 µM; actives 0.49% (n = 360,000); AID 624304;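 active = interference check ratio from 0.5 to 1.5 plus GFP to RFP signal ratio inhibition reaching or exceeding a fixed threshold, cut at about 30% in these data, passing the limit was not always enough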
NR3A LBD binder: modulators (binders) of human NR3A ligand-binding domain | AID 1259313 | Tm shift relative to glycine control, % at 25 µM | NR3A LBD differential scanning fluorimetry, Tm shift; 0% = protein alone, 100% = glycine-bound protein | actives 2.5% (n = 340,000);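 active = melting temperature shift of at least 10% of the positive control shift, at one fixed dose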
Rh123 counter: mitochondrial membrane potential, counter-screen; shares compounds with MPTP block; isolated mitochondria, Rhodamine 123 fluorescence; inhibition, % at 10 µM; actives 78% (n = 5,000); in the data active = inhibition above about 22%;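 note: 0% = DMSO vehicle and 100% = positive control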
MPTP swell DR: MPTP inhibition, dose response swelling confirmation; shares compounds with MPTP block; isolated mitochondria swelling, absorbance; IC50, µM; actives 58% (n = 780); AID 651561; in the data active = IC50 below about 20 µM
MPTP cs DR: active in counter-screen for permeability transition pore inhibitors; shares compounds with MPTP block; IC50, µM; isolated mitochondria counterscreen, fluorescence read-out; actives 49% (n = 780); in the data active = IC50 below about 80 µM
Numbers without * were called inactive; i = inactive; nt = no result given. This is a sample that favours compounds with a hit; in the whole collection about 4.7% have one here.

SMILES	ADAM10 inh	MPTP block	ADAM17 inh	MT1-MMP act inh	SKN-1 block	NR3A LBD binder	Rh123 counter	others
COc1cc(CNCCO)ccc1OCC(=O)Nc1ccc(Br)cc1	6	59*	-3	3	5	-2	-10	MPTP swell DR=i;MPTP cs DR=>80
CCN(Cc1ccccc1)c1ccc(/C=C(\C#N)c2ccccn2)cc1	1	0	-3	-18	-2	2	nt
CCOC(=O)c1ccc(NC(=S)NCc2ccccc2)cc1	11	89*	1	6	18	2	87*
Fc1ccc(-n2cc(CNCCc3ccccn3)c(-c3ccccc3Cl)n2)cc1	2	72*	2	-2	-12	2	1	MPTP swell DR=9.8*;MPTP cs DR=48*
CC(=O)NNC(=O)CCn1c2c(c3ccccc31)CCCC2	2	2	-2	-5	-13	0	nt
O=c1cc(-c2ccccc2)nc2c(-c3ccccc3)c(C(F)(F)F)[nH]n12	i	64*	i	2	4	8	47*
Cc1nnc(NC(=O)C2CCN(S(=O)(=O)c3cc([N+](=O)[O-])ccc3Cl)CC2)o1	-8	1	-5	2	-7	-2	nt
CCc1cccc(C)c1NC(=S)N1CCCC1C(=O)O (configuration not stated)	10	1	0	2	2	-1	nt
Cc1c(C(c2cccc([N+](=O)[O-])c2O)c2c(C)n(C)n(-c3ccccc3)c2=O)c(=O)n(-c2ccccc2)n1C	12	-4	2	5	-4	3	nt
FC(F)(F)c1cccc(NC(=S)NC2CCCC2)c1	-2	100*	2	4	2	-2	83*
Cc1ccc(C)c(S(=O)(=O)N2CCN(c3nc(-c4cccnc4)nc4ccccc34)CC2)c1	0	-2	0	-8	-18	-5	nt
COc1cccc(NC(=O)CN(C)C(=O)CC2Sc3ccccc3NC2=O)c1 (configuration not stated)	-7	1	-1	-1	-8	2	nt
COc1ccc(OCCSCc2nnc(NC(=O)Nc3ccc(Cl)cc3)s2)cc1	8	94*	-4	-2	13	2	71*
COc1ccc(S(=O)(=O)Nc2cc3c4c(oc3c3ccccc23)CCCC4=O)cc1	9	0	7	-1	9	-5	nt
Clc1cccc(Cl)c1CON/C=N/c1ncnc2sccc12	5	69*	3	-13	-9	-34	41*
N#CCCN(C(=O)Nc1ccc(Cl)c(Cl)c1)c1ccccc1	4	97*	-3	5	13	-3	93*
CNS(=O)(=O)c1ccc(C(=O)NCC(=O)NCC2COc3ccccc3O2)cc1 (configuration not stated)	-6	1	-1	2	6	1	nt
CN(C)C(=O)C1CC(=O)OC12CCCCC2 (configuration not stated)	-11	-2	-5	nt	-25	0	nt
COc1cccc(C(C)NC(=O)Nc2cc(Cl)ccc2OC)c1 (configuration not stated)	-1	-1	-1	2	4	2	nt
COc1cccc(OC)c1NC(=O)c1ccc(-c2cc(Cl)ccc2Cl)o1	8	-1	1	-4	6	nt	nt
O=C(NCc1ccncc1)C(=O)N/N=C/c1ccc(OCc2ccccc2)cc1	-12	3	-6	6	-9	1	nt
C=CCN(c1ccccc1)S(=O)(=O)c1cccc(C(=O)Nc2nnc(SCC)s2)c1	-3	67*	-1	4	7	6	67*
Cc1oc(-c2ccc(Cl)cc2)nc1CN1CCC(C(=O)N2CCN(Cc3ccccc3)CC2)CC1	2	57*	3	5	5	0	9	MPTP swell DR=i;MPTP cs DR=30*
CN1CCN(NC(=O)c2cc(S(=O)(=O)Nc3ccc(Cl)cc3)ccc2Cl)CC1	2	0	-2	3	-11	0	nt
O=C(CCN1C(=O)/C(=C\c2ccccc2)SC1=S)NNC(=O)c1ccncc1	2	53*	2	4	-5	-1	4	MPTP swell DR=>100;MPTP cs DR=>80
SMILES	ADAM10 inh	MPTP block	ADAM17 inh	MT1-MMP act inh	SKN-1 block	NR3A LBD binder	Rh123 counter	others
Cc1ccc(NC(=S)Nc2ccc(OC(F)F)c(Cl)c2)cc1F	2	98*	-2	-1	8	32*	87*
O=[N+]([O-])c1ccc(O)c(C2=NNC(c3ccccc3F)C2)c1 (configuration not stated)	4	89*	1	-5	13	7	85*
COc1ccc(NC(=O)c2cnn(-c3ccccc3)c2C)c(OC)c1	3	2	-5	0	3	-3	nt
O=C(O)CCN1C(=O)/C(=C/c2cccc(OCc3ccc(F)cc3)c2)SC1=S	4	nt	-3	nt	nt	nt	nt
CCN(CC)CC(=O)Nc1ccc2c(c1)Nc1ccccc1CC2	-1	84*	-3	6	3	2	-4	MPTP swell DR=10*;MPTP cs DR=66*
CCCCCCCCNc1ncnc2[nH]ncc12	-2	71*	2	12	4	1	71*
Cc1cc2nc(-c3ccc(SCc4ccc(C#N)cc4)nc3)[nH]c2cc1C	-112	67*	-38	-8	13	-1	66*
Cc1nnc(C)n1/N=C/c1ccc(O)cc1	7	1	-6	-2	-12	nt	nt
O=C(/C=C/Nc1cccc([N+](=O)[O-])c1)c1ccco1	15	0	3	-1	11	2	nt
O=C(Cn1cnc2c(nnn2Cc2ccc(Cl)cc2)c1=O)N1CCN(c2ccccc2)CC1	4	-1	0	2	6	-7	nt
COc1ccc(CCN2C(=O)CSC2c2ccc(OC)c(OC)c2)cc1OC (configuration not stated)	-7	8	-2	3	-14	-1	nt
Cc1cc(N2CCN(c3ccccc3)CC2)nc(NCc2ccccc2)n1	-9	65*	-5	0	0	2	21*
O=C(Nc1ccc2c(c1)OCO2)N1CCCC1	-2	82*	-3	-4	3	-1	85*
COc1ccc(OC)c(S(=O)(=O)NNC(=S)Nc2ccc3c(c2)OCO3)c1	11	1	-2	-2	-11	0	nt
O=C(CSc1nc2[nH]c(=O)cc(O)c2s1)Nc1cc(Cl)cc(Cl)c1	-5	1	-4	-3	-3	5	nt
C=C(C)COc1ccc(-c2nc(N)ncc2Oc2ccccc2OC)c(O)c1	1	0	-4	-20	-12	-11	nt
CCOC(=O)C(NC(=O)c1ccccc1Cl)(Nc1sc2c(c1C(N)=O)CCC2)C(F)(F)F (configuration not stated)	-1	0	-7	-15	-3	-1	nt
